Experimental findings from ChEMBL document CHEMBL1128471, “Reversible inhibitors of the gastric (H+/K+)-ATPase. 4. Identification of an inhibitor with an intermediate duration of action” (J Med Chem, 1995) are described below.

Test [1] addresses T1, Potassium-transporting ATPase (Sus scrofa) (UniProt P18434+P19156). The test can be described thus: (§1) Inhibition of K+ -stimulated gastric ATPase activity was measured using lyophilized gastric vesicles at pH 7. The class given is tissue-based. As to conditions: Stomach; concentration not given here. In a few lines: (§2)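 K+-stimulated ATPase activity was measured in lyophilized (permeabilized) gastric vesicles at pH 7. The value is an IC50, or percent inhibition at the stated concentration where no IC50 could be determined.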

Test [2] relates to Canis familiaris. The test can be described thus: Mean percent peak inhibition of histamine-stimulated gastric acid secretion in the heidenhain pouch dog following a single dose of 4 umol/kg through oral administration. In kind it is functional. Particulars: Canis lupus familiaris, Stomach.
The target of test [3] is T2, Potassium-transporting ATPase (Rattus norvegicus) (UniProt P09626+P18598). Description: Inhibition of pentagastrin-stimulated gastric acid secretion at a single dose of 10 umol/kg. The class given is functional. Particulars: Stomach. An outline of the steps:
(§3)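 Anesthetized, lumen-perfused rats were given pentagastrin to stimulate gastric acid secretion, and compounds were given iv. The value is an ED50 (µmol/kg iv) with 95% confidence limits, or percent inhibition ± SEM at a single 10 µmol/kg iv dose.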

Test [4] has as its target T1, Potassium-transporting ATPase (Sus scrofa). Description: Inhibition of K+ -stimulated gastric ATPase activity was measured using lyophilized gastric vesicles at pH 7 at 10. In kind it is tissue-based. As to conditions: Stomach; concentration not given here. In a few lines:
as §2

The target is the same in test [5]. Description: Inhibition of K+ -stimulated gastric ATPase activity was measured using lyophilized gastric vesicles at pH 7 at 100. In kind it is tissue-based. Particulars: Stomach; concentration not given here. An outline of the steps: as §2
Test [6] shares this target. The description is as §1. The class given is tissue-based. Also noted: concentration or dose not given beside the values. As to conditions: Stomach; concentration not given here. In a few lines:
as §2

Test [7] concerns Rattus norvegicus. The test can be described thus: Inhibition of pentagastrin-stimulated gastric acid secretion in the anesthetized rat at a single dose of 10 umol/kg iv; Insoluble. The class given is functional, organism-based. As to conditions: Stomach. In a few lines: as §3
Test [8] concerns the target Potassium-transporting ATPase (Sus scrofa, UniProt P19156). The description is as §1. In kind it is tissue-based, Stomach. An outline of the steps:
as §2

For test [9], the system named is Canis familiaris. Description: Mean percent peak inhibition of histamine-stimulated gastric acid secretion in the heidenhain pouch dog following a single dose of 1 umol/kg through iv administration. In kind it is functional. Particulars: Canis lupus familiaris, Stomach.
Test [10] concerns Rattus norvegicus. The test can be described thus: (§4) Inhibition of pentagastrin-stimulated gastric acid secretion in the anesthetized rat after iv administration. In kind it is functional, Stomach. An outline of the steps: as §3
Test [11] concerns the target T2, Potassium-transporting ATPase (Rattus norvegicus). The test is described as §4. In kind it is functional, organism-based. As to conditions: Stomach. In a few lines:
as §3

Test [12] deals with T3, Potassium-transporting ATPase (Sus scrofa, UniProt P18434+P19156). Described as §1. In kind it is tissue-based, Stomach. In a few lines: as §2
T3 sequence (P18434 whole entry): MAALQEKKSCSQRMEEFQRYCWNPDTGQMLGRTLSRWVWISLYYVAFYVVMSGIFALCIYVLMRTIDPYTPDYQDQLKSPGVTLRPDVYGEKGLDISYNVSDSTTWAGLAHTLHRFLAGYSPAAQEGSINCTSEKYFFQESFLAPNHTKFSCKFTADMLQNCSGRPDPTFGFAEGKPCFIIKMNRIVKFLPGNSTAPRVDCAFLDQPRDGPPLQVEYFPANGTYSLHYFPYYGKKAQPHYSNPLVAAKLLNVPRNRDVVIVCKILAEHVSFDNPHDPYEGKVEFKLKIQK
T3 sequence (P19156 whole entry): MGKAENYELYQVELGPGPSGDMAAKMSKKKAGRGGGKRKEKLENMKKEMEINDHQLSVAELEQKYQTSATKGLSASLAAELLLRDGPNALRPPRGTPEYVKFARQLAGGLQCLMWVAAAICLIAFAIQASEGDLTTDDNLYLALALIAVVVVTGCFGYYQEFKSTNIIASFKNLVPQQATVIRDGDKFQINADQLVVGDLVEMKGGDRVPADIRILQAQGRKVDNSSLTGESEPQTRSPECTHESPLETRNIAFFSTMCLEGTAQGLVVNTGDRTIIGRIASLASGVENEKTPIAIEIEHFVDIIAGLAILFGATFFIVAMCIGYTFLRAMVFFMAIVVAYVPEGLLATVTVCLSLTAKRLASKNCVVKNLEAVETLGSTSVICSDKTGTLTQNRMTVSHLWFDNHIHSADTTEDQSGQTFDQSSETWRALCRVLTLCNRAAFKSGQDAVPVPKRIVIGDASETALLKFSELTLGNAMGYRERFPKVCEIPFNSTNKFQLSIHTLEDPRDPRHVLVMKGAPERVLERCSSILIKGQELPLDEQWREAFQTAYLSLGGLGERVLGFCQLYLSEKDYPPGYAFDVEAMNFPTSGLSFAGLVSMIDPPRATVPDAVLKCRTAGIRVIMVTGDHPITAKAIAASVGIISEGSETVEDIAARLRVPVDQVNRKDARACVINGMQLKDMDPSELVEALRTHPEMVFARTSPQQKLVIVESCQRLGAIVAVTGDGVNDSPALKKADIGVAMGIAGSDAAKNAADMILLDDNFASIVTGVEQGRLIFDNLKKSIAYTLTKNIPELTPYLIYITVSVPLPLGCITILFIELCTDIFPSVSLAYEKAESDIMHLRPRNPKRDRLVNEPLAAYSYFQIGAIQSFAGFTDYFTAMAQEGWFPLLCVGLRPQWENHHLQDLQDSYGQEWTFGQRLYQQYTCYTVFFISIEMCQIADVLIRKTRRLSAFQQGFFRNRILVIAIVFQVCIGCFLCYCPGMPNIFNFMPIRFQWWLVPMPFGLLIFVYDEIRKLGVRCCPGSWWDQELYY
Test [13] deals with T3, Potassium-transporting ATPase. The test can be described thus: Inhibition of K+ -stimulated gastric ATPase activity was measured using lyophilized gastric vesicles at pH 7; Insoluble. In kind it is tissue-based, Stomach.
Test [14] relates to Rattus norvegicus. The test can be described thus: Inhibition of pentagastrin-stimulated gastric acid secretion in the anesthetized rat, ED50 (umol/kg iv) with 95% confidence limits. In kind it is functional. As to conditions: Stomach. In a few lines:
as §3

Chain of Potassium-transporting ATPase (Sus scrofa, UniProt P19156) (P18434 whole entry): as the sequence (P18434 whole entry) above
Chain of Potassium-transporting ATPase (Sus scrofa, UniProt P19156) (P19156 whole entry): as the sequence (P19156 whole entry) above

By inhibition is commonly meant the change of the read-out against control, counted positive when it falls. What is called inhibition in vivo is the drop in the measured response relative to a control, in per cent. As for `CCCC(=O)c1cnc2c(OC)cccc2c1Nc1ccc(OC(=O)C(C)C)cc1C`, in test [1], the inhibition is 44%. This compound also returned an inhibition in vivo at 4 µmol/kg with Canis familiaris [2] of 25%.
As to `CCCC(=O)c1cnc2cc(OC)ccc2c1Nc1ccccc1C`, the inhibition in test [3] came to 28%; in test [4], 41%.
Compound `CCCC(=O)c1cnc2cc(CO)ccc2c1Nc1ccccc1C` came in with an inhibition in test [5] of 44%.
In turn, `CCCC(=O)c1cnc2c(OC)cccc2c1Nc1cc(F)cc(F)c1` returned an inhibition in test [6] of 63%.
The compound `CCCC(=O)c1cnc2c(C)cccc2c1Nc1ccc(Cl)cc1C` came in with an inhibition in test [6] of 15%.
In test [1], `CCCC(=O)c1cnc2c(OC)cccc2c1Nc1ccc(OC(C)=O)cc1C` showed an inhibition of 25%. Further, the inhibition in vivo at 4 µmol/kg with Canis familiaris [2] was determined as 44%.
As to `CCCC(=O)c1cnc2ccc(-c3ccccc3)cc2c1Nc1ccccc1C`, the inhibition entry in the test with Rattus norvegicus [7] is “Insoluble”; in test [4], 35%.
In test [6], `CCCC(=O)c1cnc2c(OC)cccc2c1Nc1cc(F)c(O)c(F)c1` returned an inhibition of 11%.
The IC50 is the concentration at which inhibition is half-maximal. As a reminder, the Inhibition is the change of the read-out against control, counted positive when it falls. In the case of `CCC(=O)c1cnc2c(OCCOC)cccc2c1Nc1ccc(F)cc1C`, in test [8], it took 2000 nM to reach half-maximal inhibition (IC50). Moreover, in the test with Canis familiaris [9], the inhibition in vivo at 1 µmol/kg was determined as 36%. Besides, the Inhibition in the test on Rattus norvegicus [10] came to 70%. Besides, the inhibition in vivo at 4 µmol/kg with Canis familiaris [2] turned out to be 94%.
A word on the ED50: it is the midpoint of the dose-response relation. In turn, `CCCC(=O)c1cnc2c(OC)cccc2c1Nc1c(C)ccc(O)c1C` yielded an inhibition in vivo at 1 µmol/kg in the test on Canis familiaris [9] of 36%. The same compound registered an inhibition in test [6] of 35%. In addition, the ED50 in test [11] is 5.6 µmol/kg.
In turn, `CCCC(=O)c1cnc2c(C)cccc2c1Nc1cc(C)ccc1OC` came in with an inhibition in test [6] of 56%.
As to `CCCC(=O)c1cnc2c(C3OC3CO)cccc2c1Nc1ccccc1C` (stereo in doubt; 29a), half-maximal inhibition in [12] (IC50) required 3100 nM.
For the compound `CCCC(=O)c1cnc2c(C)cccc2c1Nc1cc(OC)ccc1OC`, the figures for the inhibition in test [3] and in test [6] were 28% and 29%, respectively.
As to `CCCC(=O)c1cnc2c(OC)cccc2c1Nc1cc(C)c(O)c(C)c1`, in test [13], the IC50 entry was “Insoluble”.
As for `CCCC(=O)c1cnc2c(OC)cccc2c1Nc1ccc(O)c(CN(C)C)c1`, the inhibition in test [6] stood at 35%.
In the case of `CCCC(=O)c1cnc2c(OC)cccc2c1Nc1ccc([N+](=O)[O-])cc1C`, the inhibition in [1] was found to be 17%.
In the case of `CCCC(=O)c1cnc2c(OC)cccc2c1Nc1ccc(N2CCCC2)cc1C`, the inhibition in test [3] is 0%; in test [6] it was 5%.
For the compound `CCCC(=O)c1cnc2c(C)cccc2c1Nc1ccccc1F`, the inhibition in test [3] came to 29%; in test [6] it was 53%.
For `CCCC(=O)c1cnc2c(OC)cccc2c1Nc1ccc(CO)cc1`, the inhibition in test [6] came to 38%.
Still for that read-out and setting: as for `CCCC(=O)c1cnc2c(C)cccc2c1Nc1ccc(Cl)cc1Cl`, the figure is 31%.
Turning to `CCCC(=O)c1cnc2c(C(=O)O)cccc2c1Nc1ccccc1C`, the half-maximal inhibitory concentration (IC50) in [8] was determined as 5900 nM. For the same compound, in the test with Rattus norvegicus [7], the inhibition result was “Insoluble”.
Compound `CCCC(=O)c1cnc2c(F)cccc2c1Nc1ccc(O)cc1C` yielded a concentration for half-maximal inhibition (IC50) in test [8] of 710 nM. In the test on Canis familiaris [9], this compound had an inhibition in vivo at 1 µmol/kg of 31%. This compound also had an ED50 in [11] of 4.66 µmol/kg. Further, the inhibition in vivo at 4 µmol/kg with Canis familiaris [2] is 17%.
Take `CCCC(=O)c1cnc2c(OC)cccc2c1Nc1ccc(O)c(Cl)c1`: the inhibition in [6] turned out to be 16%.
In test [8], `CCCC(=O)c1cnc2c(OC)cccc2c1Nc1c(C)cccc1C` returned a half-maximal inhibitory concentration (IC50) of 1600 nM. For the same compound, in the test on Canis familiaris [9], the inhibition in vivo at 1 µmol/kg was 62%. It took a dose of 5.24 µmol/kg to reach the 50% effect level in test [11] (ED50). The compound also registered an inhibition in vivo at 4 µmol/kg with Canis familiaris [2] of 75%.
In turn, `CCCC(=O)c1cnc2c(OC)cccc2c1Nc1ccc(O)c(F)c1` yielded an inhibition in test [6] of 40%.
In test [8], `CCCC(=O)c1cnc2c(C3CO3)cccc2c1Nc1ccccc1C` (configuration not stated) returned a half-inhibitory concentration (IC50) of 3000 nM. The same compound came in with an inhibition in vivo at 1 µmol/kg in the test on Canis familiaris [9] of 53%. Moreover, the 50% effect level in the test with Rattus norvegicus [14] (ED50) was put at a dose of 3.1 µmol/kg.
